One block for each compound: values may come before it. Active and inactive are the calls of the source. The rule behind the calls is not given here.
How the values were obtained:
[1] = target: Phosphatidylinositol 4,5-bisphosphate 3-kinase catalytic subunit alpha isoform (Homo sapiens, UniProt P42336); assay: Inhibition of PI3Kalpha (unknown origin) using PIP2 as substrate preincubated for 15 mins followed by substrate addition and measured after 1 hr in presence of ATP by HTRF assay
[2] = Inhibition of Akt phosphorylation at S473 residue (unknown origin) by cell based analysis; details: Homo sapiens
[3] = Aqueous solubility of compound; assay type: physicochemical; details: buffer
[4] = Dose normalized AUC in rat at 2.1 mg/kg, po measured upto 24 hrs by HPLC/MS/MS analysis; assay type: ADME, organism-based; details: in vivo
[5] = Inhibition of Akt phosphorylation at S473 residue in human T47D cells by cell based assay
Method in brief: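 Cellular mechanistic assay in T47D and BT474 cancer cells measuring loss of intracellular AKT phosphorylation at S473.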

T47D [6] = assay: Antiproliferative activity against human T47D cells assessed as inhibition of cell growth measured after 72 hrs by CellTiter-Glo assay; assay type: functional, cell-based
BT-474 [7] = assay: Antiproliferative activity against human BT-474 cells assessed as inhibition of cell growth measured after 72 hrs by CellTiter-Glo assay; assay type: functional, cell-based; details: BT-474, 72 h
[8] = target: DNA-dependent protein kinase catalytic subunit (Homo sapiens, UniProt P78527); assay: Inhibition of DNA-PK (unknown origin)
Homo sapiens [9] = species: Homo sapiens; assay: Inhibition of Akt phosphorylation at T308 residue (unknown origin) by cell based analysis
Homo sapiens [10] = species: Homo sapiens; assay: Inhibition of p70S6K (unknown origin)
T47D [11] = assay: Induction of cell cycle arrest in human T47D cells assessed as accumulation in G1 phase; assay type: functional, cell-based
BT-474 [12] = assay: Induction of cell cycle arrest in human BT-474 cells assessed as accumulation in G1 phase; assay type: functional, cell-based
[13] = Clearance in mouse at 0.6 mg/kg, iv by HPLC/MS/MS analysis; assay type: ADME, organism-based; details: in vivo
[14] = Volume of distribution at steady state in mouse at 0.6 mg/kg, iv by HPLC/MS/MS analysis; assay type: ADME, organism-based; details: in vivo, read-out: Vdss
[15] = Half life in mouse at 0.6 mg/kg, iv by HPLC/MS/MS analysis; assay type: ADME, organism-based; details: in vivo
[16] = Dose normalized AUC in mouse at 2.6 mg/kg, po by HPLC/MS/MS analysis; assay type: ADME, organism-based; details: in vivo
[17] = Oral bioavailability in mouse at 2.6 mg/kg by HPLC/MS/MS analysis; assay type: ADME, organism-based; details: in vivo
[18] = Clearance in rat at 0.4 mg/kg, iv by HPLC/MS/MS analysis; assay type: ADME, organism-based; details: in vivo
[19] = Volume of distribution at steady state in rat at 0.4 mg/kg, iv by HPLC/MS/MS analysis; assay type: ADME, organism-based; details: in vivo, read-out: Vdss
[20] = Half life in rat at 0.4 mg/kg, iv by HPLC/MS/MS analysis; assay type: ADME, organism-based; details: in vivo
[21] = Oral bioavailability in rat at 2.1 mg/kg by HPLC/MS/MS analysis; assay type: ADME, organism-based; details: in vivo
[22] = Clearance in dog at 0.1 mg/kg, iv by HPLC/MS/MS analysis; assay type: ADME, organism-based, Canis lupus familiaris; details: in vivo
[23] = Volume of distribution at steady state in dog at 0.1 mg/kg, iv by HPLC/MS/MS analysis; assay type: ADME, organism-based, Canis lupus familiaris; details: in vivo, read-out: Vdss
[24] = Half life in dog at 0.1 mg/kg, iv by HPLC/MS/MS analysis; assay type: ADME, organism-based, Canis lupus familiaris; details: in vivo
[25] = Dose normalized AUC in dog at 0.5 mg/kg, po by HPLC/MS/MS analysis; assay type: ADME, organism-based, Canis lupus familiaris; details: in vivo
[26] = Oral bioavailability in dog at 0.5 mg/kg by HPLC/MS/MS analysis; assay type: ADME, organism-based, Canis lupus familiaris; details: in vivo
[27] = Clearance in monkey at 0.1 mg/kg, iv by HPLC/MS/MS analysis; assay type: ADME, organism-based, Macaca mulatta; details: rhesus monkey, in vivo
[28] = Volume of distribution at steady state in monkey at 0.1 mg/kg, iv by HPLC/MS/MS analysis; assay type: ADME, organism-based, Macaca mulatta; details: rhesus monkey, in vivo, read-out: Vdss
[29] = Half life in monkey at 0.1 mg/kg, iv by HPLC/MS/MS analysis; assay type: ADME, organism-based, Macaca mulatta; details: rhesus monkey, in vivo
[30] = Dose normalized AUC in monkey at 0.6 mg/kg, po by HPLC/MS/MS analysis; assay type: ADME, organism-based, Macaca mulatta; details: rhesus monkey, in vivo
[31] = Oral bioavailability in monkey at 0.6 mg/kg by HPLC/MS/MS analysis; assay type: ADME, organism-based, Macaca mulatta; details: rhesus monkey, in vivo
Cytochrome P450 3A4 = Cytochrome P450 3A4 (Homo sapiens, UniProt P08684); assay: Inhibition of CYP3A4 (unknown origin)
Cytochrome P450 1A2 = target: T1, Cytochrome P450 1A2 (Homo sapiens, UniProt P05177); assay: Inhibition of CYP1A2 (unknown origin)
T1 sequence (P05177 whole entry): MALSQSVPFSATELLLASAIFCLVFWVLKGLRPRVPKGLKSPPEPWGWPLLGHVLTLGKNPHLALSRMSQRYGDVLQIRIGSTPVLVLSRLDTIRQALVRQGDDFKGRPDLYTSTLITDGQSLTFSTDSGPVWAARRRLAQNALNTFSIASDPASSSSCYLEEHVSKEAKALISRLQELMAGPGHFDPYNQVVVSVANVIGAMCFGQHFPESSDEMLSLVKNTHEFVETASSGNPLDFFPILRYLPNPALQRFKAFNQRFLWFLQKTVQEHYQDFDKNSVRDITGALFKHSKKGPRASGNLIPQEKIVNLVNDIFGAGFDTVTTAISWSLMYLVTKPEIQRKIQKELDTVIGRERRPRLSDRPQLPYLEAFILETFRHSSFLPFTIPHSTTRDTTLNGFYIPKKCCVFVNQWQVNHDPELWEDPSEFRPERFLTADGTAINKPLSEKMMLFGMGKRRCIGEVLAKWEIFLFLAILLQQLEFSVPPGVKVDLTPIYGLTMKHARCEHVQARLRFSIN

Cytochrome P450 2C9 = Cytochrome P450 2C9 (Homo sapiens, UniProt P11712); assay: Inhibition of CYP2C9 (unknown origin)
Cytochrome P450 2C19 = Cytochrome P450 2C19 (Homo sapiens, UniProt P33261); assay: Inhibition of CYP2C19 (unknown origin)
Cytochrome P450 2D6 = Cytochrome P450 2D6 (Homo sapiens, UniProt P10635); assay: Inhibition of CYP2D6 (unknown origin)
BT-474 [32] = assay: Antitumor activity against human BT-474 cells xenografted in mouse assessed as decrease in pAKT level at 300 microg/kg, po measured after 1 hr; assay type: functional; parameters: scale not given: the % may be the effect or the level left; details: dose 300 µg/kg
Method in brief: (§1)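 Mice bearing BT474 human tumour xenografts got one oral dose of 300 μg/kg. Tumour pAKT was read as the pAKT/total AKT ratio and compared with control. Sampling ran over a 24 h time course.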

BT-474 [33] = assay: Antitumor activity against human BT-474 cells xenografted in mouse assessed as decrease in pAKT level at 300 microg/kg, po measured after 2 hrs; assay type: functional; parameters: scale not given: the % may be the effect or the level left; details: dose 300 µg/kg; method in brief: as §1
BT-474 [34] = assay: Antitumor activity against human BT-474 cells xenografted in mouse assessed as decrease in pAKT level at 300 microg/kg, po measured after 4 hrs; assay type: functional; parameters: scale not given: the % may be the effect or the level left; details: dose 300 µg/kg; method in brief: as §1
BT-474 [35] = assay: Antitumor activity against human BT-474 cells xenografted in mouse assessed as decrease in pAKT level at 300 microg/kg, po measured after 6 hrs; assay type: functional; parameters: scale not given: the % may be the effect or the level left; details: dose 300 µg/kg; method in brief: as §1
BT-474 [36] = assay: Antitumor activity against human BT-474 cells xenografted in mouse assessed as decrease in pAKT level at 300 microg/kg, po measured after 10 hrs; assay type: functional; parameters: scale not given: the % may be the effect or the level left; details: dose 300 µg/kg; method in brief: as §1
BT-474 [37] = assay: Antitumor activity against human BT-474 cells xenografted in po dosed mouse assessed as tumor growth inhibition administered 5 times a week for 3 weeks; assay type: functional, organism-based; details: dose 0.3-3 mg/kg
[38] = Toxicity in mouse xenografted with human BT-474 cells assessed as tolerability at 3 mg/kg, po administered 5 times a week for 3 weeks; assay type: organism-based; details: in vivo, 504 h

Chain of Phosphatidylinositol 4,5-bisphosphate 3-kinase catalytic subunit alpha isoform (P42336 whole entry, canonical isoform): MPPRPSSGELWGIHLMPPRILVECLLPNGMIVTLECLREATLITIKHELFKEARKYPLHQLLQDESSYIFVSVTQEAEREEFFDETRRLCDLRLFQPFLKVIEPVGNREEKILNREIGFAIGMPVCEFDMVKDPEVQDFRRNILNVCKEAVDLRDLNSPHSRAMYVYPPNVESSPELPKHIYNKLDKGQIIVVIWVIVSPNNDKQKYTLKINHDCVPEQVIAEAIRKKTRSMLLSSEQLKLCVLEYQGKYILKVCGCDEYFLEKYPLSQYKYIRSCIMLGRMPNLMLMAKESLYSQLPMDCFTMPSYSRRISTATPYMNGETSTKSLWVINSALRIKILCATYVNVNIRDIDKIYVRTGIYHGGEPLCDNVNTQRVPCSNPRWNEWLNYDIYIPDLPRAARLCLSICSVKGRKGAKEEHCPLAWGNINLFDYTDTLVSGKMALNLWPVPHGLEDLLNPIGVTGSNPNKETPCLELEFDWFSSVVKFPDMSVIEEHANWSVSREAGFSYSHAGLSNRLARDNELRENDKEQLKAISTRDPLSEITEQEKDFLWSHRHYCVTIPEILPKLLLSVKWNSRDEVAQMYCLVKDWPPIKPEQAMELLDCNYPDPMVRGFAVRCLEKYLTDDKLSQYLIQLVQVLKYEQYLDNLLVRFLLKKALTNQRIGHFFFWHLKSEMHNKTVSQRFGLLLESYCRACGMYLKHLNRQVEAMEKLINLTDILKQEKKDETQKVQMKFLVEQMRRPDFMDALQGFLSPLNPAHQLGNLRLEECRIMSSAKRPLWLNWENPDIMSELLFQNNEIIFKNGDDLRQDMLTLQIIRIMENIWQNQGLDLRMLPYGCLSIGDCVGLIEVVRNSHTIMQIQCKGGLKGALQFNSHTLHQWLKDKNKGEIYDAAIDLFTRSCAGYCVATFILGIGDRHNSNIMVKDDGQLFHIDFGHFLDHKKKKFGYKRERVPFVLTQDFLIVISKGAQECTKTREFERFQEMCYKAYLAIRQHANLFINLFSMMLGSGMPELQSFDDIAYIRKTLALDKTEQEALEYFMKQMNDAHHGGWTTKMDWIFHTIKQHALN
Chain of Cytochrome P450 2D6 (P10635 whole entry): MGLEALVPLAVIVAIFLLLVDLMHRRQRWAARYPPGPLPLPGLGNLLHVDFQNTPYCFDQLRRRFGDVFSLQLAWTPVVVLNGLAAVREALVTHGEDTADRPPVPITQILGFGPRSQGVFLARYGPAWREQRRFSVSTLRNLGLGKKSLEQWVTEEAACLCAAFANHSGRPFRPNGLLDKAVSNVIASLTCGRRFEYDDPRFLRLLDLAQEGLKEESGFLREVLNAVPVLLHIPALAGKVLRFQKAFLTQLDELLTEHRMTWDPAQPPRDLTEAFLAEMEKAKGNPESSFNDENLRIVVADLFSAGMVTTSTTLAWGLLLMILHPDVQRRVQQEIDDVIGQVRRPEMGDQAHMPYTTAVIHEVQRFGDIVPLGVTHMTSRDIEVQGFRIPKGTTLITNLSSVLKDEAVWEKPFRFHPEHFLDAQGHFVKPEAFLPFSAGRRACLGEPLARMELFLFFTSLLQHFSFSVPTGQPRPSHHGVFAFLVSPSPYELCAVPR
Chain of Cytochrome P450 2C19 (P33261 whole entry): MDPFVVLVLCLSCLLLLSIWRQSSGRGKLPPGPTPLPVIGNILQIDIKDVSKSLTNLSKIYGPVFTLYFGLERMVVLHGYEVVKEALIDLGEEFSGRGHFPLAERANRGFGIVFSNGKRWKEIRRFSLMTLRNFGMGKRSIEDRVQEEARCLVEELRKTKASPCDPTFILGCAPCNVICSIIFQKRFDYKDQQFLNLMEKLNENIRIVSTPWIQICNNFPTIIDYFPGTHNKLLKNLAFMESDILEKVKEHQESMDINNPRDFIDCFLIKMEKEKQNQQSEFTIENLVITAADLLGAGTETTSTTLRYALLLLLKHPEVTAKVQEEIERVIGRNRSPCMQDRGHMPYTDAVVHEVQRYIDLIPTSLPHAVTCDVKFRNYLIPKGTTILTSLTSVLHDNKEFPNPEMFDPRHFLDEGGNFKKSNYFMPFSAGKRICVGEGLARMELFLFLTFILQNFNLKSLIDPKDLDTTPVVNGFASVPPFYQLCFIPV
Chain of Cytochrome P450 2C9 (P11712 whole entry): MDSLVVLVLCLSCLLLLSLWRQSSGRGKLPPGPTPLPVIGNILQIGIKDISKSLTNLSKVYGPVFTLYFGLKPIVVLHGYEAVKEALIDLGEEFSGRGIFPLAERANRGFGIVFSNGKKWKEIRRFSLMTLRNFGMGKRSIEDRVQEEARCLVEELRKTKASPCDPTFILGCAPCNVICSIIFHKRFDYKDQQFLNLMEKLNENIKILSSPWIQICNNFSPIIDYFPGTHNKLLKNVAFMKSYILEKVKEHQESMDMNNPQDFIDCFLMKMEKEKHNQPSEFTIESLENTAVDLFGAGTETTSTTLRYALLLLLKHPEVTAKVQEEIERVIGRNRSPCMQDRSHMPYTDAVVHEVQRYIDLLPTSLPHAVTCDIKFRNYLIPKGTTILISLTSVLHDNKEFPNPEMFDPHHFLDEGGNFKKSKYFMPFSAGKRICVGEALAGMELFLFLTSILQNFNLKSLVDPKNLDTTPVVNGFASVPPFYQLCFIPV
Chain of Cytochrome P450 3A4 (P08684 whole entry): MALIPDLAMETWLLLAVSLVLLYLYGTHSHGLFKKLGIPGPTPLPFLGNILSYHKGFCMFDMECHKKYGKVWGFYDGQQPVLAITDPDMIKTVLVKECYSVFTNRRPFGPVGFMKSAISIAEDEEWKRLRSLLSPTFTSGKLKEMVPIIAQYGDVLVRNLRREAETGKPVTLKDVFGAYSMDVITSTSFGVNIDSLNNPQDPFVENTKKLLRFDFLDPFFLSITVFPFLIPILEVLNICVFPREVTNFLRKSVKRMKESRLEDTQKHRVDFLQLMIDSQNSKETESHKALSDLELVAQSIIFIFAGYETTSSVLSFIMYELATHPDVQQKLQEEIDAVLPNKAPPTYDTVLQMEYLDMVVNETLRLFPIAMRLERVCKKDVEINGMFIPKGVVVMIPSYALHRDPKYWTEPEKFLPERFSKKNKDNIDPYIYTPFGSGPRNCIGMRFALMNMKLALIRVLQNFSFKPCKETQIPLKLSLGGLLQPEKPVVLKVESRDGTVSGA

SMILES: c1cc(-c2ccnc3ccc(-c4cnc5[nH]ncc5c4)cc23)ccn1
- IC50 [1]: 7 nM
- IC50 [2]: 76 nM
- solubility [3]: Insoluble

SMILES: Nc1ncc(-c2ccc3nccc(-c4ccncc4)c3c2)cc1S(N)(=O)=O
- IC50 [1]: 10 nM
- IC50 [2]: 49 nM
- solubility [3]: Soluble

SMILES: c1cc(-c2ccnc3ccc(-c4ccc5[nH]ncc5c4)cc23)ccn1
- IC50 [1]: 73 nM
- IC50 [2]: 2700 nM

SMILES: c1cncc(-c2ccc3nccc(-c4ccncc4)c3c2)c1
- IC50 [1]: 260 nM
- IC50 [2]: > 29300 nM

SMILES: O=S(=O)(Nc1cncc(-c2ccc3nccc(-c4ccncc4)c3c2)c1)c1ccc(F)cc1F
- AUC/dose [4]: 1100 ng·h/mL/mg/kg
- IC50 [1]: 0.1 nM
- IC50 [2]: 7 nM

SMILES: COc1ncc(-c2ccc3nccc(-c4ccnnc4)c3c2)cc1NS(=O)(=O)c1ccc(F)cc1F [OMIPALISIB]
- AUC/dose [4]: 6100 ng·h/mL/mg/kg
- IC50 [5]: 0.41 nM
- IC50 (T47D [6]): 3 nM
- IC50 (BT-474 [7]): 2.4 nM
- IC50 [8]: 0.28 nM
- inhibition (Homo sapiens [9]): Active
- inhibition (Homo sapiens [10]): Active
- Activity (T47D [11]): Active
- Activity (BT-474 [12]): Active
- clearance [13]: 10 mL/min/kg
- Vd [14]: 1 L/kg
- half-life [15]: 2.1 h
- AUC/dose [16]: 1100 ng·h/mL/mg/kg
- bioavailability [17]: 100%
- clearance [18]: 2.3 mL/min/kg
- Vd [19]: 1.1 L/kg
- half-life [20]: 6.2 h
- bioavailability [21]: 81%
- clearance [22]: 5.8 mL/min/kg
- Vd [23]: 0.7 L/kg
- half-life [24]: 1.3 h
- AUC/dose [25]: 2400 ng·h/mL/mg/kg
- bioavailability [26]: 80%
- clearance [27]: 3.6 mL/min/kg
- Vd [28]: 0.8 L/kg
- half-life [29]: 3.5 h
- AUC/dose [30]: 2300 ng·h/mL/mg/kg
- bioavailability [31]: 49%
- IC50 (Cytochrome P450 3A4): > 25000 nM
- IC50 (Cytochrome P450 1A2): > 25000 nM
- IC50 (Cytochrome P450 2C9): > 25000 nM
- IC50 (Cytochrome P450 2C19): > 25000 nM
- IC50 (Cytochrome P450 2D6): > 25000 nM
- Activity (BT-474 [32]): 98%
- Activity (BT-474 [33]): 93%
- Activity (BT-474 [34]): 79%
- Activity (BT-474 [35]): 47%
- Activity (BT-474 [36]): 46%
- Activity (BT-474 [37]): Dose-Dependent Effect
- Activity [38]: Non-Toxic

The remaining compounds from weak to strong by IC50 [1], led by results:

- IC50 [1]: 1800 nM
- IC50 [2]: 8080 nM
SMILES: c1ccc(-c2ccc3nccc(-c4ccncc4)c3c2)cc1

- IC50 [1]: 2 nM
- IC50 [2]: 40 nM
SMILES: O=C1NC(=O)/C(=C/c2ccc3nccc(-c4ccncc4)c3c2)S1 [GSK-1059615]

- AUC/dose [4]: 250 ng·h/mL/mg/kg
- IC50 [1]: 1 nM
- IC50 [2]: 63 nM
SMILES: Nc1ncc(-c2ccc3nccc(-c4ccncc4)c3c2)cc1S(=O)(=O)Nc1ccc(F)cc1F

- AUC/dose [4]: 920 ng·h/mL/mg/kg
- IC50 [1]: 1 nM
- IC50 [2]: 45 nM
SMILES: O=S(=O)(Nc1ccc(F)cc1F)c1cncc(-c2ccc3nccc(-c4ccncc4)c3c2)c1

From ChEMBL document CHEMBL5653618 (ACS Med Chem Lett, 2010)
